≈ marks a conversion by molar mass, not a printed value. Where only a bound is given, the exact number is not on record here.

A short description of data set [1]: Lipophilicity, log D of compound at pH 7.4. Format: physicochemical. Conditions: buffer.
The nature of data set [2]: Apparent permeability in dog MDCK2 cells at pH 7.4. The format is ADME, cell-based, Canis lupus familiaris, MDCK-II. Conditions: MDCK. A digest of the protocol:
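Passive permeability across MDCK-II cells; mean apparent permeability reported.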

Data set [3] can be described thus: Intrinsic clearance in human liver microsome. The format is ADME. Conditions: liver microsomes, read-out: CLH. For orientation: Liver microsomes are vesicles of endoplasmic reticulum, rich in cytochrome P450 enzymes.
Data set [4] in a line: Intrinsic clearance in human hepatocytes per million cells. Conditions: read-out: CLH. Format: ADME, cell-based, Hepatocyte.
Data set [5] is described as follows: Aqueous solubility of compound in pH 6.5 buffer. Format: physicochemical. In short, it runs like this: (§1)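 Solubility measured on crystalline material at pH 6.5 and pH 2.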
Data set [6] in a line: Aqueous solubility of compound in pH 2 buffer. The format is physicochemical. In short, it runs like this:
as §1

Data set [7] in a line: Clearance in Sprague-Dawley rat plasma at 1 mg/kg, iv. The format is ADME, organism-based.
A short description of data set [8]: Volume of distribution in Sprague-Dawley rat at 1 mg/kg, iv. The format is ADME, organism-based. Conditions: in vivo.
Data set [9] in a line: Half life in Sprague-Dawley rat at 1 mg/kg, iv. Format: ADME, organism-based. Conditions: in vivo.
Data set [10] can be described thus: Cmax in Sprague-Dawley rat at 3 mg/kg, po. The format is ADME, organism-based. Also on record: dose 3 mg/kg, route oral. Conditions: in vivo. A digest of the protocol: (§2)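 Sprague-Dawley rats dosed orally at 3 mg/kg, with intravenous reference at 1 mg/kg.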
A short description of data set [11]: AUC infinity in Sprague-Dawley rat at 3 mg/kg, po. The format is ADME, organism-based. Further details: dose 3 mg/kg, route oral, time infinity. Conditions: in vivo. In short, it runs like this:
as §2

Data set [12] can be described thus: Oral bioavailability in Sprague-Dawley rat at 3 mg/kg. Format: ADME, organism-based. Conditions: in vivo. In short, it runs like this:
as §2

Take `C[C@@H]1[C@@H]2CN(c3nc(Nc4cnn(C)c4)ncc3F)C[C@]12NC(=O)[C@@H]1C[C@H]1C#N`: the logD (as a rule, lipophilicity at a set pH, counting ionised and neutral species) in data set [1] amounted to 2.35. The Papp (as a rule, a coefficient for how fast a substance crosses the barrier) in [2] was 12.9 ×10⁻⁶ cm/s.

In the case of `C[C@@H]1[C@@H]2CN(c3nc(Nc4cnn(C)c4)ncc3F)C[C@]12NC(=O)[C@H]1CC1(F)F`, in data set [1], the logD is 2.92.

As to `O=C(N[C@]12C[C@H]1CN(c1nc(Nc3cnn(CCO)c3)ncc1F)C2)C1CC1`, the logD in data set [1] came to 1.75.

In the case of `C[C@@H]1[C@@H]2CN(c3nc(Nc4cnn(C)c4)ncc3F)C[C@]12NC(=O)[C@@H]1CC1(F)F`, the logD in [1] is 2.65. In addition, the Papp in data set [2] stood at 17 ×10⁻⁶ cm/s. Also, in data set [3], the microsomal CLint is below 8 µL/min/mg. Further, the hepatocyte CLint in data set [4] came to 3.45 µL/min/1e6 cells. The values for the solubility in data set [5] and in data set [6] were 140 µg/mL (≈ 344 µM) and above 15000 µg/mL, respectively. Further, the clearance (commonly a measure of how efficiently the substance is removed, as volume per time) in [7] came out at 13 mL/min/kg. In data set [8], the Vd – broadly, the apparent volume that relates the amount in the body to the concentration in plasma or blood – stood at 1.2 L/kg. In addition, the half-life (as a rule, the time in which the quantity being followed falls by half) in data set [9] was 1.4 h. Further, the highest level in data set [10] (Cmax) was 614 ng/mL. Also, the total exposure AUC(0-inf) (commonly total exposure, with the tail of the curve extrapolated) in [11] came to 2030 ng·h/mL. For the same compound, the bioavailability – broadly, the share of a dose that reaches the circulation, judged against a reference dose that is usually intravenous – in [12] was determined as 54%.

Regarding `C[C@@H]1[C@@H]2CN(c3nc(Nc4cnn(CCO)c4)ncc3F)C[C@]12NC(=O)[C@H]1C[C@@H]1C#N`, the pH-dependent lipophilicity (logD) in data set [1] was 1.75. Moreover, the Papp in data set [2] turned out to be 1.2 ×10⁻⁶ cm/s.

For `CCNC(=O)c1ccc(Nc2nccc(N3CC4CCC(C3)N4C(=O)C3CC3)n2)cc1`, the logD in [1] turned out to be 1.8.

In turn, `N#C[C@H]1C[C@@H]1C(=O)N[C@@]12C[C@@H]1CN(c1nc(Nc3cnn(CCO)c3)ncc1F)C2` had a logD in data set [1] of 1.43.

As for `O=C(C1CC1)N1C2CCC1CN(c1nc(Nc3cnn(CCO)c3)ncc1F)C2`, the logD in [1] is 1.8.

As for `O=C(N[C@@]12C[C@@H]1CN(c1nc(Nc3cnn(CCO)c3)ncc1F)C2)C1CC1`, in data set [1], the logD was found to be 1.74.

In turn, `N#C[C@@H]1C[C@H]1C(=O)N[C@@]12C[C@@H]1CN(c1nc(Nc3cnn(CCO)c3)ncc1F)C2` yielded a logD in data set [1] of 1.4.

For the compound `C[C@@H]1[C@@H]2CN(c3nc(Nc4cnn(CCO)c4)ncc3F)C[C@]12NC(=O)[C@@H]1C[C@H]1C#N`, the logD in data set [1] worked out at 1.71.

Turning to `CCNC(=O)c1ccc(Nc2nccc(N3CC4CC(C3)N4C(=O)C3CC3)n2)cc1`, in data set [1], the pH-dependent lipophilicity (logD) came out at 1.7. This logD and that of the compound before are within 0.2 log units of each other.

In data set [1], `C[C@@H]1[C@@H]2CN(c3nc(Nc4cnn(CCO)c4)ncc3F)C[C@]12NC(=O)C1CC1` gave a logD of 2.1.

Take `C[C@@H]1[C@@H]2CN(c3nc(Nc4cnn(C)c4)ncc3F)C[C@]12NC(=O)[C@H]1C[C@@H]1C#N`: in data set [1], the logD was determined as 2.32. In addition, in data set [2], the apparent permeability (Papp) was 13.8 ×10⁻⁶ cm/s.

The values above are taken from ChEMBL document CHEMBL4619733, “Design and optimization of a series of 4-(3-azabicyclo[3.1.0]hexan-3-yl)pyrimidin-2-amines: Dual inhibitors of TYK2 and JAK1” (Bioorg Med Chem, 2020).
